# ChEMBL document CHEMBL1687913, “Structure-activity relationship, conformational and biological studies of temporin L analogues” (J Med Chem, 2011)
# Where a SMILES comes first, the peptide text is derived from it. [ ]: non-standard residue; d: D form. Orn = NCCC[C@H](N)C(=O)O
# Columns and labels:
# [1] = tested on: Enterococcus faecalis; assay: Antibacterial activity against Enterococcus faecalis ATCC 29212 after 18 to 20 hrs by microbroth dilution method; type: functional
# Procedure, shortened: (§1)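 CLSI microbroth dilution, adapted. Mid-log bacteria, 2 × 10^6 CFU/mL in Mueller-Hinton broth, mixed 1:1 with MH broth holding peptide in serial 2-fold dilutions in 20% ethanol (0.75-48 μM). Incubated 18-20 h at 37 °C; growth read as A600. MIC is the lowest concentration giving 100% growth inhibition.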
# [2] = tested on: Staphylococcus capitis; assay: Antibacterial activity against Staphylococcus capitis after 18 to 20 hrs by microbroth dilution method; type: functional; procedure, shortened: as §1
# [3] = Toxicity in human erythrocytes assessed as hemolysis at 24 uM after 40 mins; type: cell-based, Erythrocyte; conditions: read-out: Activity
# Procedure, shortened: (§2)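 Human red blood cells suspended in 0.9% (w/v) NaCl and incubated 40 min at 37 °C with gentle mixing with serial 2-fold peptide dilutions (peptide predissolved in 20% ethanol). Spun 5 min at 900g; supernatant read at 415 nm. Cells lysed in distilled water set the 100% lysis reference.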
# [4] = tested on: Yersinia pseudotuberculosis; assay: Antibacterial activity against Yersinia pseudotuberculosis YPIII after 18 to 20 hrs by microbroth dilution method; type: functional
# Procedure, shortened: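 Broth microdilution adapted from CLSI. Mid-log bacteria at 2 × 10^6 CFU/mL in Mueller-Hinton broth were mixed 1:1 with MH broth containing peptide in serial 2-fold dilutions (peptide in 20% ethanol), 0.75-48 μM. Plates were incubated 18-20 h at 37 °C and growth was read as A600. MIC is the concentration giving 100% growth inhibition.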
# [5] = Toxicity in human erythrocytes assessed as hemolysis at 3 uM after 40 mins; type: cell-based, Erythrocyte; conditions: read-out: Activity; procedure, shortened: as §2
# [6] = tested on: Schizosaccharomyces pombe; assay: Antifungal activity against Schizosaccharomyces pombe after 18 to 20 hrs by microbroth dilution method; type: functional
# Procedure, shortened: (§3)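 Yeasts tested by adapted CLSI microbroth dilution in Winge medium. Peptide given in serial 2-fold dilutions (0.75-48 μM, made in 20% ethanol). Incubation 18-20 h at 30 °C, read at A600. MIC taken as the concentration giving complete (100%) growth inhibition.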
# [7] = Toxicity in human erythrocytes assessed as hemolysis at 1.5 uM after 40 mins; type: cell-based, Erythrocyte; conditions: read-out: Activity; procedure, shortened: as §2
# [8] = Toxicity in human erythrocytes assessed as hemolysis at 6 uM after 40 mins; type: cell-based, Erythrocyte; conditions: read-out: Activity; procedure, shortened: as §2
# [9] = tested on: Saccharomyces cerevisiae; assay: Antifungal activity against Saccharomyces cerevisiae after 18 to 20 hrs by microbroth dilution method; type: functional; procedure, shortened: as §3
# [10] = tested on: Staphylococcus epidermidis; assay: Antibacterial activity against Staphylococcus epidermidis ATCC 12228 after 18 to 20 hrs by microbroth dilution method; type: functional; procedure, shortened: as §1
# [11] = tested on: Streptococcus pyogenes; assay: Antibacterial activity against Streptococcus pyogenes ATCC 21547 after 18 to 20 hrs by microbroth dilution method; type: functional; procedure, shortened: as §1
# [12] = tested on: Acinetobacter baumannii; assay: Antibacterial activity against Acinetobacter baumannii ATCC 19606 after 18 to 20 hrs by microbroth dilution method; type: functional; procedure, shortened: as §1
# [13] = tested on: Pseudomonas aeruginosa; assay: Antibacterial activity against Pseudomonas aeruginosa ATCC 15692 after 18 to 20 hrs by microbroth dilution method; type: functional; procedure, shortened: as §1
# [14] = tested on: Priestia megaterium; assay: Antibacterial activity against Bacillus megaterium Bm11 after 18 to 20 hrs by microbroth dilution method; type: functional; procedure, shortened: as §1
# [15] = tested on: Pseudomonas syringae; assay: Antibacterial activity against Pseudomonas syringae pv tobaci after 18 to 20 hrs by microbroth dilution method; type: functional; procedure, shortened: as §1
# [16] = tested on: Candida albicans; assay: Antifungal activity against Candida albicans ATCC 10231 after 18 to 20 hrs by microbroth dilution method; type: functional; procedure, shortened: as §3
# [17] = tested on: Acinetobacter junii; assay: Antibacterial activity against […] Acinetobacter junii RT-4 after 18 to 20 hrs by microbroth dilution method; type: functional; procedure, shortened: as §1
# [18] = tested on: Staphylococcus aureus; assay: Antibacterial activity against Staphylococcus aureus ATCC 25923 after 18 to 20 hrs by microbroth dilution method; type: functional; procedure, shortened: as §1
# [19] = tested on: Pseudomonas aeruginosa; assay: Antibacterial activity against Pseudomonas aeruginosa ATCC 27853 after 18 to 20 hrs by microbroth dilution method; type: functional; procedure, shortened: as §1
# [20] = Toxicity in human erythrocytes assessed as hemolysis at 12 uM after 40 mins; type: cell-based, Erythrocyte; conditions: read-out: Activity; procedure, shortened: as §2
# [21] = tested on: Escherichia coli; assay: Antibacterial activity against Escherichia coli ATCC 25922 after 18 to 20 hrs by microbroth dilution method; type: functional; procedure, shortened: as §1
# [22] = tested on: Escherichia coli; assay: Antibacterial activity against Escherichia coli D21 after 18 to 20 hrs by microbroth dilution method; type: functional; procedure, shortened: as §1
# [23] = tested on: Staphylococcus aureus; assay: Antibacterial activity against Staphylococcus aureus Cowan I after 18 to 20 hrs by microbroth dilution method; type: functional; procedure, shortened: as §1
compound,measurement,setting,value
CC[C@H](C)[C@H](NC(=O)[C@H](CCCNC(=N)N)NC(=O)CNC(=O)[C@H](CC(C)C)NC(=O)[C@H](Cc1ccccc1)NC(=O)[C@H](CCCCN)NC(=O)[C@H](CO)NC(=O)[C@H](Cc1ccccc1)NC(=O)[C@H](Cc1c[nH]c2ccccc12)NC(=O)[C@@H]1CCCN1C(=O)[C@@H](NC(=O)[C@@H](N)Cc1ccccc1)C(C)C)C(=O)N[C@@H](CC(C)C)C(N)=O (H-FVPWFSKFLGRIL-NH2),MIC,[1],6 µM
same,MIC,[2],1.5 µM
same,"hemolysis at 40 min, 24 µM",[3],92%
same,MIC,[4],3 µM
same,"hemolysis at 40 min, 3 µM",[5],6%
same,MIC,[6],3 µM
same,"hemolysis at 40 min, 1.5 µM",[7],4.5%
same,"hemolysis at 40 min, 6 µM",[8],10%
same,MIC,[9],6 µM
same,MIC,[10],1.5 µM
same,MIC,[11],6 µM
same,MIC,[12],6 µM
same,MIC,[13],24 µM
same,MIC,[14],1.5 µM
same,MIC,[15],6 µM
same,MIC,[16],6 µM
same,MIC,[17],6 µM
same,MIC,[18],3 µM
same,MIC,[19],> 48 µM
same,"hemolysis at 40 min, 12 µM",[20],42%
same,MIC,[21],24 µM
same,MIC,[22],12 µM
same,MIC,[23],1.5 µM
CC[C@H](C)[C@H](NC(=O)[C@H](CCCN)NC(=O)CNC(=O)[C@H](CC(C)C)NC(=O)[C@H](Cc1ccccc1)NC(=O)[C@H](CCCCN)NC(=O)[C@H](CO)NC(=O)[C@H](Cc1ccccc1)NC(=O)[C@H](Cc1c[nH]c2ccccc12)NC(=O)[C@@H]1CCCN1C(=O)[C@@H](NC(=O)[C@@H](N)Cc1ccccc1)C(C)C)C(=O)N[C@@H](CC(C)C)C(N)=O (H-FVPWFSKFLG[Orn]IL-NH2),MIC,[1],12 µM
same,MIC,[2],6 µM
same,"hemolysis at 40 min, 24 µM",[3],72%
same,MIC,[4],6 µM
same,"hemolysis at 40 min, 3 µM",[5],1%
same,MIC,[6],12 µM
same,"hemolysis at 40 min, 1.5 µM",[7],0.7%
same,"hemolysis at 40 min, 6 µM",[8],2%
same,MIC,[9],6 µM
same,MIC,[10],6 µM
same,MIC,[11],6 µM
same,MIC,[12],12 µM
same,MIC,[13],48 µM
same,MIC,[14],6 µM
same,MIC,[15],12 µM
same,MIC,[16],6 µM
same,MIC,[17],6 µM
same,MIC,[18],12 µM
same,MIC,[19],48 µM
same,"hemolysis at 40 min, 12 µM",[20],12%
same,MIC,[21],12 µM
same,MIC,[22],24 µM
same,MIC,[23],3 µM
CC[C@H](C)[C@H](NC(=O)[C@H](CCCCN)NC(=O)CNC(=O)[C@H](CC(C)C)NC(=O)[C@H](Cc1ccccc1)NC(=O)[C@H](CCCCN)NC(=O)[C@H](CO)NC(=O)[C@H](Cc1ccccc1)NC(=O)[C@H](Cc1c[nH]c2ccccc12)NC(=O)[C@H](CCC(N)=O)NC(=O)[C@@H](NC(=O)[C@@H](N)Cc1ccccc1)C(C)C)C(=O)N[C@@H](CC(C)C)C(N)=O (H-FVQWFSKFLGKIL-NH2),MIC,[1],12 µM
same,MIC,[2],6 µM
same,"hemolysis at 40 min, 24 µM",[3],100%
same,MIC,[4],6 µM
same,"hemolysis at 40 min, 3 µM",[5],5%
same,MIC,[6],6 µM
same,"hemolysis at 40 min, 1.5 µM",[7],2.6%
same,"hemolysis at 40 min, 6 µM",[8],14%
same,MIC,[9],6 µM
same,MIC,[10],6 µM
same,MIC,[11],6 µM
same,MIC,[12],6 µM
same,MIC,[13],24 µM
same,MIC,[14],3 µM
same,MIC,[15],24 µM
same,MIC,[16],12 µM
same,MIC,[17],6 µM
same,MIC,[18],6 µM
same,MIC,[19],48 µM
same,"hemolysis at 40 min, 12 µM",[20],59%
same,MIC,[21],12 µM
same,MIC,[22],24 µM
same,MIC,[23],12 µM
